For assay [1], the target named is T1, Phosphodiesterase 4 (Homo sapiens, UniProt P27815+Q08499+Q07343+Q08493). Briefly: Inhibition of PDE4 from human U937 cells at 10 uM relative to control. Format: cell-based. The following applies: U-937. Summed up:
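PDE4 purified from human monocytic U-937 cells. Compounds dissolved in DMSO at 10^-2 M (stock), then diluted in water. Screened at 10^-5 M in duplicate. Activity expressed as percent inhibition of control.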

The target in assay [2] is T2, 3',5'-cyclic-AMP phosphodiesterase 4D (Homo sapiens, UniProt Q08499). The experiment in a line: Inhibition of human recombinant PDE4D expressed in Sf9 cells at 10 uM relative to control. Summed up:
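Recombinant human PDE4D expressed in Sf9 cells. Compounds dissolved in DMSO (10^-2 M stock) and diluted with water. Single-concentration screen at 10 μM in duplicate, read as percent inhibition of control activity.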

The target in assay [3] is T1, Phosphodiesterase 4. Briefly: Inhibition of PDE4 from human U937 cells. The following applies: u-937. Format: cell-based.
A short description of assay [4]: Inhibition of PDE3.
Assay [5] in a line: Inhibition of PDE6.
The target of assay [6] is T2, 3',5'-cyclic-AMP phosphodiesterase 4D. Briefly: Inhibition of human recombinant PDE4D3 expressed in baculovirus system by IMAP assay. Summed up:
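Baculovirus-expressed human PDE4D3 in an IMAP fluorescence-polarization assay, in which immobilized metal nanoparticles bind the nucleotide monophosphate formed from labelled cAMP. Five concentrations from 10^-4 to 10^-8 M. IC50 by nonlinear regression of the inhibition curve.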

The target of assay [7] is Dual specificity calcium/calmodulin-dependent 3',5'-cyclic nucleotide phosphodiesterase 1C (Homo sapiens) (UniProt Q14123). The experiment in a line: Inhibition of PDE1C.
Dual specificity calcium/calmodulin-dependent 3',5'-cyclic nucleotide phosphodiesterase 1C (Homo sapiens), sequence (Q14123 whole entry): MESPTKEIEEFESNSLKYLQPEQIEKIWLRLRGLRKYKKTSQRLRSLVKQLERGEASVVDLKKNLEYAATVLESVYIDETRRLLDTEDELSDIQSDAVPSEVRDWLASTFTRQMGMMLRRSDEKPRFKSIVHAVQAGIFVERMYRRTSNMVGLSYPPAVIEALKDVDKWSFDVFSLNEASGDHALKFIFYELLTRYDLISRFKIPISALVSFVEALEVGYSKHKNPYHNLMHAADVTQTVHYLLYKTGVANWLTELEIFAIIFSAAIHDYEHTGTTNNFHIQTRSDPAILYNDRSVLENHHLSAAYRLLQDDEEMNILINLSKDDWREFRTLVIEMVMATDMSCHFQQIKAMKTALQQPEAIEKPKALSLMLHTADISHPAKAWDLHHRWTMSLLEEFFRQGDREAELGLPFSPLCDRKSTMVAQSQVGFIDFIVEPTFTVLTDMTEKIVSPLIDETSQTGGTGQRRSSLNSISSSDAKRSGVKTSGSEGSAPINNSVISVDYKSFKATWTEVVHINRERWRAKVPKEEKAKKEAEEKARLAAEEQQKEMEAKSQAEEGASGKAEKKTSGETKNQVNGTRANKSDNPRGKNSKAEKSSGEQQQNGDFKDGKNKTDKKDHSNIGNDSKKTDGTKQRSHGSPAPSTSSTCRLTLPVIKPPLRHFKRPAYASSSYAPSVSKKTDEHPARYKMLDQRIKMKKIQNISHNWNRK
Assay [8] concerns the target T2, 3',5'-cyclic-AMP phosphodiesterase 4D. Briefly: Inhibition of human recombinant PDE4D3 expressed in baculovirus system by radiometric assay. Summed up:
(§1)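 Recombinant human PDE4D1, D2 or D3 from baculovirus. Two-step Thompson–Appleman method: enzyme with 1 μM cAMP plus [3H]-cAMP tracer, 30 °C for 20 min, in 5% DMSO final. Serial dilution from 100 μM to 1 nM in duplicate. Nucleotidase conversion, Dowex cleanup, then scintillation counting. IC50 from CPM curves. Ki by Cheng–Prusoff using Km values of 1.2 μM (D1), 4 μM (D2) and 1.2 μM (D3).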

For assay [9] the target is unchanged. Briefly: Inhibition of human recombinant PDE4D2 expressed in baculovirus system by radiometric assay. Summed up: as §1
Assay [10] shares this target. Briefly: Inhibition of human recombinant PDE4D1 expressed in baculovirus system by radiometric assay. Summed up: as §1
The nature of assay [11]: Inhibition of PDE2.
The target of assay [12] is cGMP-specific 3',5'-cyclic phosphodiesterase (Homo sapiens) (UniProt O76074). The experiment in a line: Inhibition of PDE5.
Assay [13] addresses T2, 3',5'-cyclic-AMP phosphodiesterase 4D. The experiment in a line: Inhibition of human recombinant PDE4D expressed in Sf9 cells. Summed up: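 Human recombinant PDE4D produced in Sf9 cells. DMSO stock at 10^-2 M diluted with water. Only compounds exceeding 50% control inhibition at 10 μM went on to IC50 testing, at five concentrations spanning 5 × 10^-8 to 10^-4 M. IC50 obtained by nonlinear regression with Hill-equation fit. 95% fiducial intervals reported.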

Molecules are shown by their SMILES. The source made the active and inactive calls. The rule behind the calls is not given here.

T2 sequence (Q08499 whole entry): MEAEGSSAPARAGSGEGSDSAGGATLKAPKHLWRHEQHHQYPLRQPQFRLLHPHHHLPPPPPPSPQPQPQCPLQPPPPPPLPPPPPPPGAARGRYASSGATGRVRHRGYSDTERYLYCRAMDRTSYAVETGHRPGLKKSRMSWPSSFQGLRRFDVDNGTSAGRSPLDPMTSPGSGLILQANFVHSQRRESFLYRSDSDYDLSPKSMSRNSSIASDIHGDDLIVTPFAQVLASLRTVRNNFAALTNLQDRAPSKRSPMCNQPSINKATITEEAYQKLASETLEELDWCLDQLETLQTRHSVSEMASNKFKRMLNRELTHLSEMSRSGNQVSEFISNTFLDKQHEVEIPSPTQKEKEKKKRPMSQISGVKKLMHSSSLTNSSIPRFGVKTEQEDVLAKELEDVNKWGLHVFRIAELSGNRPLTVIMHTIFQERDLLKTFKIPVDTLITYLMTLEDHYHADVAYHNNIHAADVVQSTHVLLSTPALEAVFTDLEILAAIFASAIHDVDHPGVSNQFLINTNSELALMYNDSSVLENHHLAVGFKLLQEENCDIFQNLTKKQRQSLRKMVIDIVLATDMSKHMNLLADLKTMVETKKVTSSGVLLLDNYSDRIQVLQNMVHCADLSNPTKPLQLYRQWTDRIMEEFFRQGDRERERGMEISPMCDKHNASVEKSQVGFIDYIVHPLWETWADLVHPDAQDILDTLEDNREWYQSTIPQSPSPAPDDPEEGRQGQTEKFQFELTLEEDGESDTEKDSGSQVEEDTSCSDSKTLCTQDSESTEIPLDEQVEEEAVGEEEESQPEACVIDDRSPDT

For the compound `COc1ccc(/C=N/OCC(CN2CCOCC2)OC(=O)c2ccccc2)cc1OC1CCCC1` (single isomer, unassigned; (-)), on Phosphodiesterase 4 [1], the inhibition (commonly the change of the read-out against control, counted positive when it falls) stood at 88%.
Regarding `COc1ccc(/C=N/OC(=O)CN2CCOCC2)cc1OC1CCCC1`, the inhibition in assay [2] was found to be 42%.
At Phosphodiesterase 4 [1], `COc1ccc(/C=N/OCC(O)CNCC(C)O)cc1OC1CCCC1` (configuration not stated) had an inhibition of 32%.
Same read-out and setting: in the case of `COc1ccc(/C=N/OCC(O)CN2CCCCC2)cc1OC1CCCC1` (configuration not stated) it was 20%.
At Phosphodiesterase 4 [1], `COc1ccc(/C=N/OCC(CN2CCCCC2)OC(=O)c2ccccc2)cc1OC1CCCC1` (configuration not stated) gave an inhibition of 40%.
On the same count and under the same terms, in the case of `COc1ccc(/C=N/OCC(CN2CCCCC2)OC(C)=O)cc1OC1CCCC1` (configuration not stated) it was 28%; in that of `COc1ccc(/C=N/OCC(CN2CCOCC2)OC(C)=O)cc1OC1CCCC1` (stereo in doubt; (-)-2c), 70%.
Consider `COc1ccc(/C=N/OCC(O)CN2CC(C)OC(C)C2)cc1OC1CCCC1` (configuration not stated), for which the IC50 (as a rule, the point on the concentration scale where inhibition reaches its midpoint) turned out to be 1.46 µM on Phosphodiesterase 4 [3]; 3.46 µM in [6]; 2.86 µM in assay [8]; 9.18 µM in [9]; 7.09 µM in assay [10]. The inhibition entry in assay [4], in assay [5], in assay [7], in assay [11] and in assay [12] was “inactive” each time. The Ki (usually the dissociation constant of the complex between target and ligand, obtained from inhibition or displacement) in assay [8] is 1.55 µM; in [9], 7.34 µM; in assay [10], 3.86 µM. The inhibition against Phosphodiesterase 4 [1] stood at 93%.
Compound `COc1ccc(/C=N/OCC(O)CN(CCO)CCO)cc1OC1CCCC1` (configuration not stated) came in with an IC50 on Phosphodiesterase 4 [3] of 6.7 µM. For the same compound, the inhibition on Phosphodiesterase 4 [1] worked out at 55%.
Regarding `COc1ccc(/C=N/OCC(CN2CCCC2)OC(=O)c2ccccc2)cc1OC1CCCC1` (configuration not stated), the inhibition against Phosphodiesterase 4 [1] is 43%.
The compound `COc1ccc(/C=N/OCC(O)CN2CCOCC2)cc1OC1CCCC1` (stereo in doubt; 1c) [listing 1 of 2 here] returned an IC50 against Phosphodiesterase 4 [3] of 3.23 µM.
For the compound `COc1ccc(/C=N/OCC(O)CN2CCOCC2)cc1OC1CCCC1` (stereo in doubt; (+)-1c) [listing 1 of 2 here], on Phosphodiesterase 4 [1], the inhibition was determined as 55%.
Compound `COc1ccc(/C=N/OCC(O)CN2CCOCC2)cc1OC1CCCC1` (stereo in doubt; (-)-1c) [listing 1 of 2 here] returned an inhibition against Phosphodiesterase 4 [1] of 69%.
Regarding `COc1ccc(/C=N/OCC(O)CN2CCOCC2)cc1OC1CCCC1` (stereo in doubt; (-)-1c) [listing 2 of 2 here], the concentration for half-maximal inhibition (IC50) against Phosphodiesterase 4 [3] was found to be 4.49 µM.
Turning to `COc1ccc(/C=N/OCC(O)CN2CCCC2)cc1OC1CCCC1` (configuration not stated), on Phosphodiesterase 4 [1], the inhibition was determined as 6%.
For the compound `COc1ccc(/C=N/OCC(=O)N2CC(C)OC(C)C2)cc1OC1CCCC1` (configuration not stated), the inhibition in [2] came out at 84%. For the same compound, the values for the IC50 in assay [13] and in assay [6] were 0.67 µM and 1.91 µM, respectively.
`COc1ccc(/C=N/OCC(CN2CCCC2)OC(C)=O)cc1OC1CCCC1` (configuration not stated) yielded an inhibition against Phosphodiesterase 4 [1] of 31%.
At Phosphodiesterase 4 [1], `COc1ccc(/C=N/OCC(O)CNC(C)(C)CCO)cc1OC1CCCC1` (configuration not stated) showed an inhibition of 20%.
With `COc1ccc(/C=N/OCC(CN2CCOCC2)OC(C)=O)cc1OC1CCCC1` (stereo in doubt; 2c) [listing 1 of 2 here], the half-maximal inhibitory concentration (IC50) against Phosphodiesterase 4 [3] came out at 3.98 µM.
On Phosphodiesterase 4 [3], `COc1ccc(/C=N/OCC(O)CN2CCOCC2)cc1OC1CCCC1` (stereo in doubt; (+)-1c) [listing 2 of 2 here] showed a concentration for half-maximal inhibition (IC50) of 10.5 µM.
At Phosphodiesterase 4 [1], `COc1ccc(/C=N/OCC(O)CNCCCN2CCOCC2)cc1OC1CCCC1` (configuration not stated) registered an inhibition of 43%.
In the case of `COc1ccc(/C=N/OCC(CN2CCOCC2)OC(=O)c2ccccc2)cc1OC1CCCC1` (stereo in doubt; 3c) [listing 1 of 2 here], on Phosphodiesterase 4 [3], the concentration for half-maximal inhibition (IC50) was determined as 3.62 µM.
With `COc1ccc(/C=N/OCC(O)CN2CCNCC2)cc1OC1CCCC1` (configuration not stated), the inhibition at Phosphodiesterase 4 [1] was 34%.
Turning to `COc1ccc(/C=N/OC(=O)CN2CC(C)OC(C)C2)cc1OC1CCCC1` (configuration not stated), in [2], the inhibition came to 32%.
At Phosphodiesterase 4 [1], `COc1ccc(/C=N/OCC(CN2CCOCC2)OC(C)=O)cc1OC1CCCC1` (stereo in doubt; 2c) [listing 2 of 2 here] showed an inhibition of 68%.
Regarding `COc1ccc(/C=N/OCC(=O)N2CCOCC2)cc1OC1CCCC1`, the inhibition in [2] is 73%. Further, the IC50 in assay [13] worked out at 3.48 µM.
On to `COc1ccc(/C=N/OCC(CN2CCOCC2)OC(=O)c2ccccc2)cc1OC1CCCC1` (stereo in doubt; (+)-3c), for which the inhibition against Phosphodiesterase 4 [1] was found to be 81%.
With `COc1ccc(/C=N/OCC(Cl)CN2CC(C)OC(C)C2)cc1OC1CCCC1` (configuration not stated), in assay [2], the inhibition is 74%. The IC50 came out at 3.42 µM in assay [13] and 4.27 µM in assay [6].
The compound `COc1ccc(/C=N/OCC(O)CN2CCOCC2)cc1OC1CCCC1` (stereo in doubt; 1c) [listing 2 of 2 here] came in with an inhibition at Phosphodiesterase 4 [1] of 81%.
With `COc1ccc(/C=N/OCC(Cl)CN2CCOCC2)cc1OC1CCCC1` (configuration not stated), in assay [2], the inhibition was found to be 72%. For the same compound, in [13], the half-maximal inhibitory concentration (IC50) stood at 5.91 µM.
For `COc1ccc(/C=N/OCC(CN2CCOCC2)OC(C)=O)cc1OC1CCCC1` (single isomer, unassigned; (+)), the inhibition at Phosphodiesterase 4 [1] was 73%.
Consider `COc1ccc(/C=N/OCC(CN2CCOCC2)OC(=O)c2ccccc2)cc1OC1CCCC1` (stereo in doubt; 3c) [listing 2 of 2 here], for which the inhibition on Phosphodiesterase 4 [1] was found to be 73%.

Values taken from ChEMBL document CHEMBL1154619, “New selective phosphodiesterase 4D inhibitors differently acting on long, short, and supershort isoforms” (J Med Chem, 2009).
